Test results: ChEMBL document CHEMBL1275567, “In vitro activity of TR-700, the antibacterial moiety of the prodrug TR-701, against linezolid-resistant strains” (2008)
≈ marks a conversion by molar mass, not a printed value.

How the values were obtained:
Format in all cases: functional
[1] = system: Staphylococcus aureus; experiment: Antimicrobial activity against Staphylococcus aureus 1651 harboring G2576U mutation in peptidyl transferase centre by broth microdilution method
How it was run: (§1)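 MIC by CLSI broth microdilution for aerobically growing bacteria, in Mueller-Hinton II broth. Test organisms were recent clinical isolates from diverse geographic centers plus laboratory-derived oxazolidinone-resistant mutants. QC strains S. aureus ATCC 29213 and E. faecalis ATCC 29212 were included in each assay set to confirm proper assay performance.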

[2] = system: Staphylococcus aureus; experiment: Antimicrobial activity against linezolid-resistant Staphylococcus aureus 1652 harboring U2500A mutation in peptidyl transferase centre by broth microdilution method; how it was run: as §1
[3] = system: Staphylococcus aureus; experiment: Antimicrobial activity against linezolid-resistant methicillin-resistant Staphylococcus aureus NRS127 by broth microdilution method; how it was run: as §1
[4] = system: Staphylococcus aureus; experiment: Antimicrobial activity against linezolid-resistant methicillin-resistant Staphylococcus aureus NRS119 harboring G2576U mutation in peptidyl transferase centre by broth microdilution method; how it was run: as §1
[5] = system: Staphylococcus aureus; experiment: Antimicrobial activity against linezolid-resistant methicillin-resistant Staphylococcus aureus NRS120 harboring G2576U mutation in peptidyl transferase centre by broth microdilution method
[6] = system: Staphylococcus aureus; experiment: Antimicrobial activity against linezolid-resistant methicillin-resistant Staphylococcus aureus NRS121 harboring G2576U mutation in peptidyl transferase centre by broth microdilution method; how it was run: as §1
[7] = system: Staphylococcus aureus; experiment: Antimicrobial activity against linezolid-resistant methicillin-resistant Staphylococcus aureus NRS271 harboring G2576U mutation in peptidyl transferase centre by broth microdilution method; how it was run: as §1
[8] = system: Staphylococcus aureus; experiment: Antimicrobial activity against linezolid-resistant Staphylococcus aureus CM/05 3067 harboring chromosomal cfr gene by broth microdilution method; how it was run: as §1
[9] = system: Staphylococcus aureus; experiment: Antimicrobial activity against linezolid-resistant Staphylococcus aureus 004-737X harboring plasmid borne cfr gene by broth microdilution method; how it was run: as §1
[10] = system: Staphylococcus aureus; experiment: Antimicrobial activity against linezolid-resistant Staphylococcus aureus 131-6952X harboring plasmid borne cfr gene by broth microdilution method; how it was run: as §1
[11] = system: Staphylococcus aureus; experiment: Antimicrobial activity against linezolid-resistant Staphylococcus aureus 425 harboring G2447U in peptidyl transferase centre by broth microdilution method; how it was run: as §1
[12] = system: Staphylococcus aureus; experiment: Antimicrobial activity against linezolid-resistant Staphylococcus aureus 480 harboring G2447U in peptidyl transferase centre by broth microdilution method; how it was run: as §1
[13] = system: Enterococcus faecalis; experiment: Antimicrobial activity against linezolid-resistant Enterococcus faecalis 413 harboring G2576U mutation in peptidyl transferase centre by broth microdilution method; how it was run: as §1
[14] = system: Enterococcus faecalis; experiment: Antimicrobial activity against linezolid-resistant Enterococcus faecalis 414 harboring G2576U mutation in peptidyl transferase centre by broth microdilution method; how it was run: as §1
[15] = system: Enterococcus faecium; experiment: Antimicrobial activity against linezolid-resistant Enterococcus faecium 854 harboring G2576U mutation in peptidyl transferase centre by broth microdilution method; how it was run: as §1
[16] = system: Staphylococcus aureus; experiment: Antimicrobial activity against linezolid-resistant Staphylococcus aureus by broth microdilution method; how it was run: as §1
[17] = system: Staphylococcus epidermidis; experiment: Antimicrobial activity against linezolid-resistant Staphylococcus epidermidis by broth microdilution method; how it was run: as §1
[18] = system: Enterococcus faecalis; experiment: Antimicrobial activity against linezolid-resistant Enterococcus faecalis by broth microdilution method; how it was run: as §1
[19] = system: Enterococcus faecium; experiment: Antimicrobial activity against linezolid-resistant Enterococcus faecium by broth microdilution method; how it was run: as §1
[20] = system: Staphylococcus hominis; experiment: Antimicrobial activity against linezolid-resistant Staphylococcus hominis by broth microdilution method; how it was run: as §1
[21] = system: Mammaliicoccus sciuri; experiment: Antimicrobial activity against linezolid-resistant Staphylococcus sciuri by broth microdilution method; how it was run: as §1
[22] = system: Staphylococcus aureus; experiment: Antimicrobial activity against […] 29213 by broth microdilution method; how it was run: as §1
[23] = system: Enterococcus faecalis; experiment: Antimicrobial activity against linezolid-resistant Enterococcus faecalis 411 harboring G2576U mutation in peptidyl transferase centre by broth microdilution method; how it was run: as §1
[24] = system: Enterococcus faecalis; experiment: Antimicrobial activity against linezolid-resistant Enterococcus faecalis 412 harboring G2576U mutation in peptidyl transferase centre by broth microdilution method; how it was run: as §1
[25] = system: Enterococcus faecalis; experiment: Antimicrobial activity against linezolid-resistant Enterococcus faecalis 1172 harboring G2576U mutation in peptidyl transferase centre by broth microdilution method; how it was run: as §1
[26] = system: Enterococcus faecalis; experiment: Antimicrobial activity against linezolid-resistant Enterococcus faecalis 3124 harboring G2576U mutation in peptidyl transferase centre by broth microdilution method; how it was run: as §1
[27] = system: Enterococcus faecalis; experiment: Antimicrobial activity against linezolid-resistant Enterococcus faecalis 3128 harboring G2576U mutation in peptidyl transferase centre by broth microdilution method; how it was run: as §1

## CC(=O)NC[C@H]1CN(c2ccc(N3CCOCC3)c(F)c2)C(=O)O1 [LINEZOLID]
[1]
  MIC: 16 µg/mL (≈ 47.4 µM)
[2]
  MIC: 32 µg/mL (≈ 94.9 µM)
[3]
  MIC: 8 µg/mL (≈ 23.7 µM)
[4]
  MIC: 64 µg/mL (≈ 190 µM)
[5]
  MIC: 64 µg/mL (≈ 190 µM)
[6]
  MIC: 64 µg/mL (≈ 190 µM)
[7]
  MIC: 32 µg/mL (≈ 94.9 µM)
[8]
  MIC: 16 µg/mL (≈ 47.4 µM)
[9]
  MIC: 8 µg/mL (≈ 23.7 µM)
[10]
  MIC: 32 µg/mL (≈ 94.9 µM)
[11]
  MIC: 32 µg/mL (≈ 94.9 µM)
[12]
  MIC: > 32 µg/mL
[13]
  MIC: 32 µg/mL (≈ 94.9 µM)
[14]
  MIC: 32 µg/mL (≈ 94.9 µM)
[15]
  MIC: 16 µg/mL (≈ 47.4 µM)
[16]
  MIC50: 2 µg/mL (≈ 5.93 µM)
  MIC90: 16 µg/mL (≈ 47.4 µM)
[17]
  MIC50: 32 µg/mL (≈ 94.9 µM)
  MIC90: > 128 µg/mL
[18]
  MIC50: 32 µg/mL (≈ 94.9 µM)
  MIC90: 32 µg/mL (≈ 94.9 µM)
[19]
  MIC50: 32 µg/mL (≈ 94.9 µM)
  MIC90: 64 µg/mL (≈ 190 µM)
[20]
  MIC: 16 µg/mL (≈ 47.4 µM)
[21]
  MIC: 16 µg/mL (≈ 47.4 µM)

## Cc1onc(-c2ccccc2)c1C(=O)N[C@@H]1C(=O)N2[C@@H]1SC(C)(C)[C@@H]2C(=O)O [OXACILLIN]
[1]
  MIC: > 32 µg/mL
[2]
  MIC: 32 µg/mL (≈ 79.7 µM)
[3]
  MIC: 32 µg/mL (≈ 79.7 µM)
[8]
  MIC: > 32 µg/mL
[9]
  MIC: > 2 µg/mL
[10]
  MIC: > 2 µg/mL
[22]
  MIC: 0.12 µg/mL (≈ 0.299 µM)
[11]
  MIC: 0.12 µg/mL (≈ 0.299 µM)
[12]
  MIC: < 0.03 µg/mL
[23]
  MIC: > 32 µg/mL
[24]
  MIC: 16 µg/mL (≈ 39.9 µM)
[13]
  MIC: > 32 µg/mL
[14]
  MIC: 16 µg/mL (≈ 39.9 µM)
[25]
  MIC: 32 µg/mL (≈ 79.7 µM)
[26]
  MIC: 8 µg/mL (≈ 19.9 µM)
[27]
  MIC: 2 µg/mL (≈ 4.98 µM)
[15]
  MIC: > 32 µg/mL

## CN[C@H](CC(C)C)C(=O)N[C@H]1C(=O)N[C@@H](CC(N)=O)C(=O)N[C@H]2C(=O)N[C@H]3C(=O)N[C@H](C(=O)N[C@H](C(=O)O)c4cc(O)cc(O)c4-c4cc3ccc4O)[C@H](O)c3ccc(c(Cl)c3)Oc3cc2cc(c3O[C@@H]2O[C@H](CO)[C@@H](O)[C@H](O)[C@H]2O[C@H]2C[C@](C)(N)[C@H](O)[C@H](C)O2)Oc2ccc(cc2Cl)[C@H]1O [VANCOMYCIN]
[23]
  MIC: 1 µg/mL (≈ 0.69 µM)
[24]
  MIC: 1 µg/mL (≈ 0.69 µM)
[13]
  MIC: 1 µg/mL (≈ 0.69 µM)
[14]
  MIC: 32 µg/mL (≈ 22.1 µM)
[25]
  MIC: > 32 µg/mL
[26]
  MIC: > 32 µg/mL
[27]
  MIC: > 32 µg/mL
[15]
  MIC: > 32 µg/mL

## CC1(C)S[C@@H]2[C@H](NC(=O)Cc3ccccc3)C(=O)N2[C@H]1C(=O)O [PENICILLIN G]
[1]
  MIC: 16 µg/mL (≈ 47.8 µM)
[2]
  MIC: 32 µg/mL (≈ 95.7 µM)
[3]
  MIC: 16 µg/mL (≈ 47.8 µM)
[22]
  MIC: 1 µg/mL (≈ 2.99 µM)
[11]
  MIC: 1 µg/mL (≈ 2.99 µM)
[12]
  MIC: 0.25 µg/mL (≈ 0.748 µM)
[23]
  MIC: 4 µg/mL (≈ 12 µM)
[24]
  MIC: 2 µg/mL (≈ 5.98 µM)
[13]
  MIC: 4 µg/mL (≈ 12 µM)
[14]
  MIC: 1 µg/mL (≈ 2.99 µM)
[25]
  MIC: 4 µg/mL (≈ 12 µM)

## Cn1nnc(-c2ccc(-c3ccc(N4C[C@H](CO)OC4=O)cc3F)cn2)n1 [TEDIZOLID]
[1]
  MIC: 2 µg/mL (≈ 5.4 µM)
[2]
  MIC: 4 µg/mL (≈ 10.8 µM)
[3]
  MIC: 1 µg/mL (≈ 2.7 µM)
[4]
  MIC: 4 µg/mL (≈ 10.8 µM)
[5]
  MIC: 8 µg/mL (≈ 21.6 µM)
[6]
  MIC: 4 µg/mL (≈ 10.8 µM)
[7]
  MIC: 2 µg/mL (≈ 5.4 µM)
[8]
  MIC: 1 µg/mL (≈ 2.7 µM)
[9]
  MIC: 0.5 µg/mL (≈ 1.35 µM)
[10]
  MIC: 1 µg/mL (≈ 2.7 µM)
[22]
  MIC: 1 µg/mL (≈ 2.7 µM)
[11]
  MIC: 8 µg/mL (≈ 21.6 µM)
[12]
  MIC: 16 µg/mL (≈ 43.2 µM)
[23]
  MIC: 2 µg/mL (≈ 5.4 µM)
[24]
  MIC: 2 µg/mL (≈ 5.4 µM)
[15]
  MIC: 2 µg/mL (≈ 5.4 µM)
[16]
  MIC50: 0.25 µg/mL (≈ 0.675 µM)
  MIC90: 2 µg/mL (≈ 5.4 µM)
[17]
  MIC50: 4 µg/mL (≈ 10.8 µM)
  MIC90: 8 µg/mL (≈ 21.6 µM)
[18]
  MIC50: 4 µg/mL (≈ 10.8 µM)
  MIC90: 4 µg/mL (≈ 10.8 µM)
[19]
  MIC50: 2 µg/mL (≈ 5.4 µM)
  MIC90: 4 µg/mL (≈ 10.8 µM)
[20]
  MIC: 2 µg/mL (≈ 5.4 µM)
[21]
  MIC: 2 µg/mL (≈ 5.4 µM)
